Measurements: ChEMBL document CHEMBL1140905

Key:
Staphylococcus aureus = assay: Inhibition of staphyloxanthin biosynthesis in Staphylococcus aureus Pig1 isolate after 72 hrs; type: functional, organism-based; settings: PIG1, 72 h
Method in brief: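 Wild-type clinical isolate Pig1 grown in THB (1 mL) with serially diluted compounds, 37 °C, 72 h, in duplicate. Cells centrifuged and washed twice with PBS. Pigment extracted with methanol, OD read at 450 nm. IC50 from dose-response fit of OD data.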

BL21-DE3 [1] = assay: Selectivity ratio of IC50 for human squalene synthase to IC50 for Staphylococcus aureus dehydrosqualene synthase expressed in Escherichia coli BL21 (DE3) cells
BL21-DE3 [2] = assay: Selectivity ratio of IC50 for human squalene synthase to IC50 for Staphylococcus aureus dehydrosqualene synthase expressed in Escherichia coli BL21 (DE3) cells assessed as relative selectivity relative to potassium 4-(3-phenoxyphenyl)-1-phosphonatobutane-1-sulfonate
[3] = target: T1, 4,4'-diapophytoene synthase (Staphylococcus aureus, UniProt A9JQL9); assay: Inhibition of Staphylococcus aureus dehydrosqualene synthase expressed in Escherichia coli BL21 (DE3) cells by continuous spectrophotometric assay
T1 sequence (A9JQL9 whole entry): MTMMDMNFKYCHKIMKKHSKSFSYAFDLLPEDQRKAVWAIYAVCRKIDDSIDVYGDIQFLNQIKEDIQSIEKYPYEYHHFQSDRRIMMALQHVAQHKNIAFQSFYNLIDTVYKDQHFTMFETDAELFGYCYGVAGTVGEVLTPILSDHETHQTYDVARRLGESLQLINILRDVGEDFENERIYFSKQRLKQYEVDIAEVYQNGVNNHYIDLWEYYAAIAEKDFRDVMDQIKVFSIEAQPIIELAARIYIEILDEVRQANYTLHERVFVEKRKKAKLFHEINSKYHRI
Method in brief: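 His-tagged S. aureus CrtM, Ni-NTA purified after IPTG induction (1 mM, 4 h). Compounds preincubated with 2 μg CrtM for 30 min at 20 °C. Phosphate release followed by continuous spectrophotometric coupled assay. IC50 from dose-response fit; Ki derived from IC50 and reported Km.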

Squalene synthase = target: T2, Squalene synthase (Homo sapiens, UniProt P37268); assay: Inhibition of human recombinant squalene synthase expressed in Escherichia coli BL21 (DE3) cells assessed as formation of 1,10-dioic acid metabolite by liquid scintillation
T2 sequence (P37268 whole entry): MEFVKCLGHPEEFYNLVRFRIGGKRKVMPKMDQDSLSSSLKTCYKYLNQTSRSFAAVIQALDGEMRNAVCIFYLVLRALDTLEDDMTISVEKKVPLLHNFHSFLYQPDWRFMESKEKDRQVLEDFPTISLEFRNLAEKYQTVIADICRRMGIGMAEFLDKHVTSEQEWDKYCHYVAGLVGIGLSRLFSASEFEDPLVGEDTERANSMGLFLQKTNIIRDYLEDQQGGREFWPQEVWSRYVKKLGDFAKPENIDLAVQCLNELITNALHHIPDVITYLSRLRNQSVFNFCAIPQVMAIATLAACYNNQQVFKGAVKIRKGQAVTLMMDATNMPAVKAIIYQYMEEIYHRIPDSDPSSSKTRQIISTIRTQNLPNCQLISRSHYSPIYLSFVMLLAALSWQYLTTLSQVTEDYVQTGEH

SMILES	IC50 (Staphylococcus aureus) [nM]	IC50 [3] [nM]	also measured
O=P(O)(O)C(CCc1cccc(Oc2ccccc2)c1)S(=O)(=O)O (stereo not given)	20400	–	Ratio IC50 (BL21-DE3 [1]): 0.0011; Ratio IC50 (BL21-DE3 [2]): 0.4
CCn1c2ccccc2c2cc(CCCC(P(=O)(O)O)S(=O)(=O)O)ccc21 (stereo not given)	263000	–	–
O=P(O)(O)C(CCCc1cccc(Cc2ccccc2)c1)S(=O)(=O)O (stereo not given)	170	–	–
O=P(O)(O)C(CCCc1cc(Oc2ccc(F)cc2)ccc1F)S(=O)(=O)O (stereo not given)	59	2100	–
O=P(O)(O)C(CCCc1cccc(Oc2ccccc2Cc2ccccc2)c1)S(=O)(=O)O (stereo not given)	19	–	–
O=P(O)(O)C(CCCc1cccc(Oc2cc(Cl)cc(Cl)c2)c1)S(=O)(=O)O (stereo not given)	51	6300	–
O=P(O)(O)C(CCCc1ccc(-c2ccccc2)cc1)S(=O)(=O)O (stereo not given)	350	–	–
O=P(O)(O)C(CCCc1cccc(Oc2ccc(Oc3ccccc3)cc2)c1)S(=O)(=O)O (stereo not given)	100	–	–
O=P(O)(O)[C@@H](CCCc1cccc(Oc2ccccc2)c1)S(=O)(=O)O	310	47900	–
COc1ccc(Oc2ccc(F)cc2)cc1CCCC(P(=O)(O)O)S(=O)(=O)O (stereo not given)	13800	–	–
O=P(O)(O)C(CCCc1cccc(Oc2ccc(Cl)cc2)c1)S(=O)(=O)O (stereo not given)	39	2500	–
O=P(O)(O)C(CCCc1ccc(Oc2ccccc2)cc1)S(=O)(=O)O (stereo not given)	190	–	–
O=P(O)(O)C(CCCc1cccc(Oc2ccc(F)cc2)c1)S(=O)(=O)O (stereo not given)	52	–	Ki [3]: 5 nM
CP(=O)(O)C(CCCc1ccc(-c2ccccc2)cc1)P(=O)(O)O (stereo not given)	1400	5400	IC50 (Squalene synthase): 72 nM; Ratio IC50 (BL21-DE3 [1]): 0.014; Ratio IC50 (BL21-DE3 [2]): 4.7
O=P(O)(O)C(CCCc1cccc(Oc2ccccc2F)c1)S(=O)(=O)O (stereo not given)	510	6900	–
O=P(O)(O)C(CCCc1cccc(Oc2cccc(F)c2)c1)S(=O)(=O)O (stereo not given)	220	2200	–
CCCOc1cccc(-c2ccc(CCCC(P(=O)(O)O)S(=O)(=O)O)cc2)c1 (stereo not given)	490	–	–
O=P(O)(O)[C@H](CCCc1cccc(Oc2ccccc2)c1)S(=O)(=O)O	50	–	–
CC(C)(C)c1ccc(Oc2cccc(CCCC(P(=O)(O)O)S(=O)(=O)O)c2)cc1 (stereo not given)	21	–	–

SMILES	IC50 (Staphylococcus aureus) [nM]	IC50 [3] [nM]	also measured
O=P(O)(O)C(CCCc1cccc(Oc2ccc(O)cc2)c1)S(=O)(=O)O (stereo not given)	6800	–	–
O=P(O)(O)C(CCCc1cccc(Nc2ccccc2)c1)S(=O)(=O)O (stereo not given)	500	–	–
O=P(O)(O)C(CCCc1cccc(Oc2ccccc2C(F)(F)F)c1)S(=O)(=O)O (stereo not given)	460	53700	–
CCCCc1ccc(-c2ccc(CCCC(P(=O)(O)O)S(=O)(=O)O)cc2)cc1 (stereo not given)	160	–	–
Cc1ccc(-c2ccc(CCCC(P(=O)(O)O)S(=O)(=O)O)cc2)cc1 (stereo not given)	180	–	–
O=P(O)(O)C(CCCc1cccc(Oc2ccc(-c3ccco3)cc2)c1)S(=O)(=O)O (stereo not given)	1100	26300	–
O=P(O)(O)C(CCCc1ccc(-c2ccccc2)cc1)P(=O)(O)O	2200	–	Ki [3]: 1 nM
O=P(O)(O)C(CCCc1cccc(Oc2cc(F)cc(F)c2)c1)S(=O)(=O)O (stereo not given)	15	4600	–
O=P(O)(O)C(CCCc1cccc(Oc2ccc(Cl)c(Cl)c2)c1)S(=O)(=O)O (stereo not given)	11	2200	–
O=P(O)(O)C(CCCc1cccc(Oc2cccc(C(F)(F)F)c2)c1)S(=O)(=O)O (stereo not given)	74	9800	–
O=P(O)(O)C(Cc1cccc(Oc2ccccc2)c1)S(=O)(=O)O (stereo not given)	33900	–	Ratio IC50 (BL21-DE3 [1]): 0.0022; Ratio IC50 (BL21-DE3 [2]): 0.8
O=P(O)(O)C(CCCc1cccc(Oc2ccc(Cc3ccccc3)cc2)c1)S(=O)(=O)O (stereo not given)	49	–	–
O=P(O)(O)C(CCCc1cccc(Oc2ccccc2)c1)S(=O)(=O)O (racemic)	110	–	–
O=P(O)(O)C(CCCc1cccc(Oc2ccc(C(F)(F)F)cc2)c1)S(=O)(=O)O (stereo not given)	40	–	–
O=P(O)(O)C(CCCc1cccc(Oc2ccc(F)c(F)c2)c1)S(=O)(=O)O (stereo not given)	110	1700	–
CCCc1ccc(Oc2cccc(CCCC(P(=O)(O)O)S(=O)(=O)O)c2)cc1 (stereo not given)	93	–	Ki [3]: 5 nM
O=P(O)(O)C(CCCc1ccc(-c2ccc(F)cc2F)cc1)S(=O)(=O)O (stereo not given)	180	–	–
O=P(O)(O)C(CCCc1cccc(Oc2ccc3occc3c2)c1)S(=O)(=O)O (stereo not given)	15	2100	–
O=P(O)(O)C(CCCc1ccc(-c2ccc(C(F)(F)F)cc2)cc1)P(=O)(O)O	1100	–	Ki [3]: 0.5 nM; Ratio IC50 (BL21-DE3 [1]): 0.014; Ratio IC50 (BL21-DE3 [2]): 4.8
